The record followed here is ChEMBL document CHEMBL5046302, “Identification and Evaluation of Brominated Carbazoles as a Novel Antibiotic Adjuvant Scaffold in MRSA” (2022).

The source made the active and inactive calls. The calls are words filed in the database; no cut-off is given here.

Common to all, as to assay type: functional
For assay [1], the system named is Staphylococcus aureus. As to the kind of experiment: Potentiation of oxacillin induced antibacterial activity against methicillin-resistant Staphylococcus aureus assessed as fold decrease in blaI gene expression at 50 uM by RT-qPCR analysis. Put shortly:
(§1)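 Fold dampening is the relative mRNA level of the gene, normalised to 16S rRNA, in oxacillin-treated cells divided by that in cells cotreated with oxacillin plus carbazole. Carbazole was used at 25 or 50 μM, as given in each line.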
Background: Quantitative PCR measures a nucleic acid by following its amplification.

For assay [2], the system named is Staphylococcus aureus. As to the kind of experiment: Upregulation of mecA gene expression in methicillin-resistant Staphylococcus aureus USA100 at 50 uM by RT-PCR method.
Assay [3] deals with Staphylococcus aureus. The assay is described as follows: Potentiation of oxacillin induced antibacterial activity against methicillin-resistant Staphylococcus aureus assessed as fold decrease in blaZ gene expression at 50 uM by RT-qPCR analysis. The method, boiled down: as §1
Assay [4] has as its system Staphylococcus aureus. As to the kind of experiment: Upregulation of mecA gene expression in methicillin-resistant Staphylococcus aureus ATCC 43300 at 50 uM by RT-PCR method.
The test system of assay [5] is Staphylococcus aureus. As to the kind of experiment: Potentiation of oxacillin induced antibacterial activity against methicillin-resistant Staphylococcus aureus USA300 harboring stk1 deletion mutant co-transfected with a plasmid bearing stk1 assessed as oxacillin MIC at 50 uM after 18 hrs by CLSI protocol based broth microdilution assay. Put shortly: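 Oxacillin MIC by broth microdilution in the USA300 Δstk1 strain complemented with plasmid-borne stk1, with stk1 expression induced. Tested with and without carbazole at 50 μM. Fold change in MIC is taken relative to oxacillin alone.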

The subject of assay [6] is Staphylococcus aureus. The assay is described as follows: Potentiation of oxacillin induced antibacterial activity against methicillin-resistant Staphylococcus aureus assessed as fold decrease in mecI gene expression at 50 uM by RT-qPCR analysis. Put shortly:
as §1

Assay [7] relates to Staphylococcus aureus. The assay is described as follows: Upregulation of mecA gene expression in methicillin-resistant Staphylococcus aureus USA300 at 50 uM by RT-PCR method.
Assay [8] relates to Staphylococcus aureus. As to the kind of experiment: Potentiation of oxacillin induced antibacterial activity against methicillin-resistant Staphylococcus aureus USA300 harboring stk1 deletion mutant assessed as fold change in oxacillin MIC at 50 uM after 18 hrs by CLSI protocol based broth microdilution assay. (Dilution methods test growth across graded concentrations, often in twofold steps.)

Assay [9] concerns Staphylococcus aureus. The assay is described as follows: Potentiation of oxacillin induced antibacterial activity against methicillin-resistant Staphylococcus aureus COL assessed as oxacillin MIC at 25 uM after 18 hrs by CLSI protocol based broth microdilution assay.
Assay [10] concerns Staphylococcus aureus. The assay is described as follows: Potentiation of methicillin induced antibacterial activity against methicillin-resistant Staphylococcus aureus USA300 assessed as methicillin MIC at 25 uM after 18 hrs by CLSI protocol based broth microdilution assay.
Assay [11] has as its system Staphylococcus aureus. The assay is described as follows: Potentiation of ceftazidime induced antibacterial activity against methicillin-resistant Staphylococcus aureus USA100 assessed as fold change in ceftazidime MIC at 25 uM after 18 hrs by CLSI protocol based broth microdilution assay.
For assay [12], the system named is Staphylococcus aureus. As to the kind of experiment: Upregulation of mecA gene expression in methicillin-resistant Staphylococcus aureus COL at 25 uM by RT-PCR method.
Assay [13] has as its system Staphylococcus aureus. The assay is described as follows: Potentiation of ceftazidime induced antibacterial activity against methicillin-resistant Staphylococcus aureus ATCC 43300 assessed as ceftazidime MIC at 25 uM after 18 hrs by CLSI protocol based broth microdilution assay.
The test system of assay [14] is Staphylococcus aureus. The assay is described as follows: Potentiation of oxacillin induced antibacterial activity against methicillin-resistant Staphylococcus aureus USA300 assessed as oxacillin MIC at 25 uM after 18 hrs by CLSI protocol based broth microdilution assay.
The subject of assay [15] is Staphylococcus aureus. As to the kind of experiment: Potentiation of ampicillin induced antibacterial activity against methicillin-resistant Staphylococcus aureus USA100 assessed as ampicillin MIC at 25 uM after 18 hrs by CLSI protocol based broth microdilution assay.
The test system of assay [16] is Staphylococcus aureus. As to the kind of experiment: Potentiation of cefoxitin induced antibacterial activity against methicillin-resistant Staphylococcus aureus ATCC 43300 assessed as cefoxitin MIC at 25 uM after 18 hrs by CLSI protocol based broth microdilution assay.
The subject of assay [17] is Staphylococcus aureus. The assay is described as follows: Potentiation of cefoxitin induced antibacterial activity against methicillin-resistant Staphylococcus aureus ATCC 43300 assessed as fold change in cefoxitin MIC at 25 uM after 18 hrs by CLSI protocol based broth microdilution assay.
Assay [18] relates to Staphylococcus aureus. The assay is described as follows: Potentiation of cefoxitin induced antibacterial activity against methicillin-resistant Staphylococcus aureus COL assessed as fold change in cefoxitin MIC at 25 uM after 18 hrs by CLSI protocol based broth microdilution assay.
Assay [19] relates to Staphylococcus aureus. As to the kind of experiment: Upregulation of blaZ gene expression in methicillin-resistant Staphylococcus aureus USA100 at 25 uM by RT-PCR method.
For assay [20], the system named is Staphylococcus aureus. The assay is described as follows: Potentiation of cefoxitin induced antibacterial activity against methicillin-resistant Staphylococcus aureus USA300 assessed as cefoxitin MIC at 25 uM after 18 hrs by CLSI protocol based broth microdilution assay.
In assay [21] the test system is Staphylococcus aureus. The assay is described as follows: Potentiation of oxacillin induced antibacterial activity against methicillin-resistant Staphylococcus aureus assessed as fold decrease in blaZ gene expression at 25 uM by RT-qPCR analysis. Put shortly: as §1
Assay [22] concerns Staphylococcus aureus. As to the kind of experiment: Potentiation of oxacillin induced antibacterial activity against methicillin-resistant Staphylococcus aureus USA300 assessed as fold change in oxacillin MIC at 25 uM after 18 hrs by CLSI protocol based broth microdilution assay.
Assay [23] concerns Staphylococcus aureus. The assay is described as follows: Potentiation of ampicillin induced antibacterial activity against methicillin-resistant Staphylococcus aureus COL assessed as ampicillin MIC at 25 uM after 18 hrs by CLSI protocol based broth microdilution assay.
Assay [24] concerns Staphylococcus aureus. The assay is described as follows: Upregulation of mecA gene expression in methicillin-resistant Staphylococcus aureus USA300 at 25 uM by RT-PCR method.
Assay [25] concerns Staphylococcus aureus. The assay is described as follows: Potentiation of cefoxitin induced antibacterial activity against methicillin-resistant Staphylococcus aureus USA300 assessed as fold change in cefoxitin MIC at 25 uM after 18 hrs by CLSI protocol based broth microdilution assay.
Assay [26] has as its system Staphylococcus aureus. As to the kind of experiment: Potentiation of methicillin induced antibacterial activity against methicillin-resistant Staphylococcus aureus ATCC 43300 assessed as fold change in methicillin MIC at 25 uM after 18 hrs by CLSI protocol based broth microdilution assay.
For assay [27], the system named is Staphylococcus aureus. The assay is described as follows: Potentiation of ceftazidime induced antibacterial activity against methicillin-resistant Staphylococcus aureus ATCC 43300 assessed as fold change in ceftazidime MIC at 25 uM after 18 hrs by CLSI protocol based broth microdilution assay.
Assay [28] relates to Staphylococcus aureus. As to the kind of experiment: Potentiation of ampicillin induced antibacterial activity against methicillin-resistant Staphylococcus aureus USA300 assessed as fold change in ampicillin MIC at 25 uM after 18 hrs by CLSI protocol based broth microdilution assay.
In assay [29] the test system is Staphylococcus aureus. The assay is described as follows: Potentiation of oxacillin induced antibacterial activity against methicillin-resistant Staphylococcus aureus ATCC 43300 assessed as fold change in oxacillin MIC at 25 uM after 18 hrs by CLSI protocol based broth microdilution assay.
In assay [30] the test system is Staphylococcus aureus. As to the kind of experiment: Potentiation of methicillin induced antibacterial activity against methicillin-resistant Staphylococcus aureus COL assessed as methicillin MIC at 25 uM after 18 hrs by CLSI protocol based broth microdilution assay.
For assay [31], the system named is Staphylococcus aureus. As to the kind of experiment: Potentiation of ceftazidime induced antibacterial activity against methicillin-resistant Staphylococcus aureus USA300 assessed as fold change in ceftazidime MIC at 25 uM after 18 hrs by CLSI protocol based broth microdilution assay.
Assay [32] has as its system Staphylococcus aureus. The assay is described as follows: Potentiation of methicillin induced antibacterial activity against methicillin-resistant Staphylococcus aureus USA100 assessed as fold change in methicillin MIC at 25 uM after 18 hrs by CLSI protocol based broth microdilution assay.
Assay [33] has as its system Staphylococcus aureus. As to the kind of experiment: Potentiation of oxacillin induced antibacterial activity against methicillin-resistant Staphylococcus aureus assessed as fold decrease in blaI gene expression at 25 uM by RT-qPCR analysis. Put shortly:
as §1

Regarding `Brc1cccc2c1[nH]c1ccccc12`, the “fold change (FC)” value in the assay on Staphylococcus aureus [1] turned out to be 1.36; in the assay with Staphylococcus aureus [3], 3.86; with Staphylococcus aureus [6], 0.67; with Staphylococcus aureus [8] it was 1. Besides, the outcome with Staphylococcus aureus [2], in the assay on Staphylococcus aureus [4] and in the assay on Staphylococcus aureus [7] was inactive. Besides, the minimum inhibitory concentration (MIC) (as a rule, the lowest concentration that inhibits growth of the organism) in the assay on Staphylococcus aureus [5] was 1 µg/mL.

With `Brc1cccc2[nH]c3ccccc3c12`, the MIC in the assay on Staphylococcus aureus [9] is 512 µg/mL; with Staphylococcus aureus [10] it was 8 µg/mL; with Staphylococcus aureus [13], 64 µg/mL; with Staphylococcus aureus [14], 8 µg/mL; with Staphylococcus aureus [15], 8 µg/mL; in the assay on Staphylococcus aureus [16], 16 µg/mL. Further, the MIC in the assay with Staphylococcus aureus [20] was found to be 8 µg/mL; in the assay on Staphylococcus aureus [23] it was 32 µg/mL; in the assay on Staphylococcus aureus [30], 1020 µg/mL. Also, the “fold change (FC)” value turned out to be 1 in the assay with Staphylococcus aureus [11]; 4 in the assay with Staphylococcus aureus [17]; 1 in the assay on Staphylococcus aureus [18]; 8.06 in the assay on Staphylococcus aureus [21]; 4 with Staphylococcus aureus [22]; 4 in the assay on Staphylococcus aureus [25]. Moreover, the “fold change (FC)” value with Staphylococcus aureus [26] worked out at 1; in the assay on Staphylococcus aureus [27], 2; in the assay with Staphylococcus aureus [28], 4; with Staphylococcus aureus [29] it was 4; with Staphylococcus aureus [31] it was 1; in the assay with Staphylococcus aureus [32], 16. In the assay on Staphylococcus aureus [33], the “fold change (FC)” value was found to be 4.65. Moreover, the outcome with Staphylococcus aureus [12], with Staphylococcus aureus [19] and in the assay on Staphylococcus aureus [24] was inactive.
